# NPY-Y2 antag: antagonists of human neuropeptide Y receptor Y2. NPY-Y2 expressing cells, antagonist mode. inhibition, % at 2.7 µM. hit rate 0.99% among 140,000; in the data active means inhibition above about 17%;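 further: 0% = vehicle with agonist challenge and 100% = reference antagonist with challenge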
# NPY-Y1 PAM-ag: potentiators or agonists of human neuropeptide Y receptor Y1; hit rate 0.37% among 220,000; P25929; NPY-Y1 expressing cells, potentiator/agonist activation; activation, % at 3.6 µM; in the data active means activation above about 33%, passing the limit was not always enough;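 further: cells stimulated with NPY at EC10 then isoproterenol at EC100; 0% = low agonist plus stimulus and 100% = saturating agonist plus stimulus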
# Target sequence (P25929 whole entry, looked up): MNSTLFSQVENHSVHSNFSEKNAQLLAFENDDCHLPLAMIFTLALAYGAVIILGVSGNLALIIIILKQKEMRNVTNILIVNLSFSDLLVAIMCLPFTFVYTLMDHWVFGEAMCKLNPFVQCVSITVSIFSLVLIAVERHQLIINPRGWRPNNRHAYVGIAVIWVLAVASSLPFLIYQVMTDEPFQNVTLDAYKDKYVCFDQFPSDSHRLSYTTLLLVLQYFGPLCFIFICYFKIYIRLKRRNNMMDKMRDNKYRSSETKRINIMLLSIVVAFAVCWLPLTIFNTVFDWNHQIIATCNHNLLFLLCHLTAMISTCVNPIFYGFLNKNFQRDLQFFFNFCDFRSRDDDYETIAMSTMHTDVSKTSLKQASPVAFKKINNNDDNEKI
# EP2 antag: EP2 receptor (human) inhibition. AID 1422. P43116. hit rate 0.52% among 260,000. inhibition, % at 25 µM. C6 glioma cells expressing human EP2, cAMP TR-FRET; cells stimulated with saturating PGE2;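 active means percent inhibition above 40 after rounding to a whole number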;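 further: rat C6 glioma host cells with rolipram phosphodiesterase inhibitor present; the protocol text gives 20 µM as final concentration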
# NPY2 pot ag: human NPY-Y2 potentiation or agonism, primary screen; activation, % at 3.6 µM; hit rate 0.45% among 220,000; cells expressing NPY-Y2, potentiator/agonist read-out; AID 1359; in the data active means activation above about 27%;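 further: cells stimulated with NPY near EC25 plus isoproterenol at EC100; 0% = vehicle plus submaximal agonist and 100% = vehicle plus saturating agonist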
# EP2 modulator: modulates human prostaglandin E2 receptor EP2 signaling. P43116. EP2-expressing cells, cAMP HTRF FRET, PGE2 co-stimulation. hit rate 0.83% among 260,000. induction, % at 25 µM. AID 940;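 active means compounds whose cAMP rise, as percent of the full-agonist control response, exceeds 60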;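 further: rat C6 glioma line stably carrying human EP2 under a CMV promoter; the protocol text gives 20 µM as final concentration; 100% = response of wells given 1 µM PGE2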
# NPY Y1 blocker: antagonists of human neuropeptide Y receptor Y1; P25929; HEK293-CNG Y1 cells, membrane potential fluorescence; NPY at EC95, then isoproterenol; inhibition, % at 3.6 µM; hit rate 1% among 200,000;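 active means inhibition above the campaign mean inhibition of all tested compounds plus 3 SD, cut at about 20% in these data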;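 further: 0% = DMSO wells given NPY plus isoproterenol and 100% = isoproterenol alone without NPY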
#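 Assay system: HEK293 Y1/CNG channel cell line; Doses: single compound dose of 3.6 µM, 0.4% DMSO; Timing: dye 3 h, compound 60 min room temperature, stimulation 45 min; Technique: Membrane-potential fluorescent dye readout; Measure: % inhibition of NPY effect.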
# * = called active by the depositor; x = not tested or not shown. Rows were chosen to be rich in hits. Some 2.8% of all compounds tested hit in one or more screens of this group.
SMILES,NPY-Y2 antag,NPY-Y1 PAM-ag,EP2 antag,NPY2 pot ag,EP2 modulator,NPY Y1 blocker
O=C(NC(=S)NCCN1CCOCC1)c1ccc(Cl)cc1Cl,5,-8,13,6,-7,8
CCc1ccc(C(=O)Nc2nc3ccc(NC(C)=O)cc3s2)cc1,x,x,13,x,-68,x
CCCCc1ccc(NC(=O)CSC2=C(C#N)C(c3ccco3)C3=C(CCCC3=O)N2)cc1 (centres undefined),-2,99*,x,98*,-2,-14
O=C(CN1C(=O)c2ccccc2S1(=O)=O)Nc1ccc(F)c(Cl)c1,x,x,13,x,-94,x
CCOC(=O)c1ccccc1NC(=O)Cc1ccccc1OC,6,1,0,-7,62*,0
O=C(c1ccccc1)c1nn(-c2ccccc2)c2nnc(Cc3ccccc3)c(=O)n12,29*,-128,11,-53,5,38*
COc1ccc(OCC(O)Cn2c(=N)n(CCN3CCOCC3)c3ccccc32)cc1 (centres undefined),2,-3,11,-4,-63,9
CCn1c(=O)c2c(nc(Br)n2Cc2ccccc2)n(C)c1=O,x,x,10,x,11,x
CCNc1c2c3c(cccc3n(C)c1=O)C(=O)c1ccccc1-2,3,13,2,10,56,-2
O=C(c1ccccc1)N1C(=O)C(c2ccccc2)Oc2ccccc21 (centres undefined),x,33,11,26,81*,x
COc1cccc(CNC(=O)Cn2nc(C)n3c(cc4sc(C)cc43)c2=O)c1,x,x,x,x,27,x
CCN1CCN(c2ccc(NC(=O)c3ccc([N+](=O)[O-])o3)cc2)CC1,x,x,95*,x,-137,x
CC(=O)c1ccc(NC(=O)Nc2cccc(Cl)c2)cc1,-1,18,21,11,-50,-7
CCOc1cc(C)cc2oc(=O)cc(-c3ccccc3)c12,15,-1,12,-15,50,14
Cn1c(N2CCC(C(=O)NC3CCN(Cc4ccccc4)CC3)CC2)nc2ccccc21,x,x,2,x,-61,x
CN1CCCC1CCNc1ccc2sc3ccccc3c(=O)c2c1 (centres undefined),x,x,44*,x,x,x
CC1(C)CC(NC(=O)c2ccccc2C(=O)NC2CC(C)(C)NC(C)(C)C2)CC(C)(C)N1,x,16,15,-7,9,-1
COC(=O)CN1C(c2ccc(OC)cc2)=Nc2ccc(Cl)cc2C1c1ccccc1 (centres undefined),23*,-7,11,-9,6,25*
O=C(/C=C/c1cccs1)NC(=S)Nc1ccc(S(=O)(=O)Nc2nccs2)cc1,x,x,15,x,-119,x
O=C(CSc1nc(-c2ccco2)cc(C(F)(F)F)n1)NCc1ccc(Cl)c(Cl)c1,x,x,14,x,-113,x
CC[n+]1c(/C=C/N(C)c2ccccc2)oc2ccc(Cl)cc21,4,-8,5,-4,6,5
COc1ccc(-n2c(-c3ccc(Br)cc3)c[n+]3c2CCc2ccccc2-3)cc1,25*,-98,4,-5,10,59*
COC(=O)C(C)n1cnc2sc(C)c(-c3ccc(C)c(C)c3)c2c1=O (centres undefined),x,x,3,x,1,x
COc1ccccc1OCc1nnc(SCC(=O)Nc2cc(F)ccc2C)n1C,x,x,9,x,-20,x
CCN1CCN(C(=O)c2ccc(NC(C)=O)cc2)CC1,x,x,9,x,-11,x
SMILES,NPY-Y2 antag,NPY-Y1 PAM-ag,EP2 antag,NPY2 pot ag,EP2 modulator,NPY Y1 blocker
CC1CC(=O)NN=C1c1cccs1 (centres undefined),x,-44,11,-50,25,x
Cc1cc(N/N=C/c2ccccc2O)nc(-c2ccccc2O)n1,-3,9,60*,0,-57,-3
Cc1[nH]c2ccccc2c1/C=N/Nc1ccc([N+](=O)[O-])cc1,-9,65*,10,56*,-4,-15
COc1cccc(CNc2nc3ccccc3n2CCN2CCCCC2)c1OC,25*,-17,17,0,-5,42*
COc1cccc(CC(=O)N2CCCC(c3noc(-c4ccccn4)n3)C2)c1 (centres undefined),x,x,7,x,-17,x
COc1ccc(CNc2nc3ccccc3n2CCN2CCCCC2)c(OC)c1,26*,-29,3,-7,-10,29*
CCCn1ncc(CN[C@@H]2CCC(=O)N[C@H]2c2cc(F)cc(F)c2)c1C,x,x,1,x,-29,x
COc1ccc2[nH]c(=O)c(CN(Cc3cccs3)C(c3nnnn3C(C)(C)C)C(C)C)cc2c1 (centres undefined),x,x,14,x,69*,x
Cc1cc(C)nc(NC(=O)c2ccc(Cl)c([N+](=O)[O-])c2)n1,x,7,16,9,6,x
CC(C)n1c(C(=O)OCC(=O)NCc2ccc3c(c2)OCO3)cc2occc21,14,-23,6,-6,-17,5

# Assay outcomes deposited in PubChem by several laboratories.
